Laboratory results taken from PMC5319884 (Biochemistry, 2017).
Entries after “also recorded” stand apart in the source; their conditions may differ. Like-named read-outs stand apart in the source and are kept apart here.

Columns and labels:
Format in all cases: biochemical
hGOAT [1] = target: T1, hGOAT (Homo sapiens, UniProt Q96T53); experiment: in vitro hGOAT octanoylation activity assay
T1 sequence (Q96T53 1-435): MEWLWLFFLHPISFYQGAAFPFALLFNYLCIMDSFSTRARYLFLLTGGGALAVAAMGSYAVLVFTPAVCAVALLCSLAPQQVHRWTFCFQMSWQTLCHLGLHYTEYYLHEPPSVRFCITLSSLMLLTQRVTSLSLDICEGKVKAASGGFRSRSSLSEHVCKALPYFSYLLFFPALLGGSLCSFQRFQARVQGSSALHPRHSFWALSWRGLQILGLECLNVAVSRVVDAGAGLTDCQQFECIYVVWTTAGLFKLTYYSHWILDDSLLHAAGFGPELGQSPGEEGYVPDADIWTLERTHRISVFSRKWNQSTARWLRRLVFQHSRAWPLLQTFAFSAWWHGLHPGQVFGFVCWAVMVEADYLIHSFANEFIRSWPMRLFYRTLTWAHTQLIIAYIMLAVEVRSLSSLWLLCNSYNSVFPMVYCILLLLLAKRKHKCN
How it was run: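 hGOAT was expressed in Sf9 cell membrane fractions, homogenized by needle, and ~100 μg membrane protein was preincubated 30 min at room temperature with 1 μM MAFP and test compound or vehicle (DMSO or ethanol) in 50 mM HEPES pH 7.0. Reactions were started with 500 μM octanoyl-CoA and 1.5 μM acrylodan-labeled peptide, run 3 h at room temperature in the dark, acid/isopropanol-stopped, TCA-clarified and analysed by reverse-phase HPLC. Percent activity was taken as octanoylated/total peptide fluorescence relative to vehicle, from three independent determinations.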

mGOAT = target: T2, mGOAT (Mus musculus, UniProt P0C7A3); experiment: in vitro mGOAT octanoylation activity assay; settings: side-by-side assay, mGOAT IC50 higher than hGOAT
T2 sequence (P0C7A3 1-435): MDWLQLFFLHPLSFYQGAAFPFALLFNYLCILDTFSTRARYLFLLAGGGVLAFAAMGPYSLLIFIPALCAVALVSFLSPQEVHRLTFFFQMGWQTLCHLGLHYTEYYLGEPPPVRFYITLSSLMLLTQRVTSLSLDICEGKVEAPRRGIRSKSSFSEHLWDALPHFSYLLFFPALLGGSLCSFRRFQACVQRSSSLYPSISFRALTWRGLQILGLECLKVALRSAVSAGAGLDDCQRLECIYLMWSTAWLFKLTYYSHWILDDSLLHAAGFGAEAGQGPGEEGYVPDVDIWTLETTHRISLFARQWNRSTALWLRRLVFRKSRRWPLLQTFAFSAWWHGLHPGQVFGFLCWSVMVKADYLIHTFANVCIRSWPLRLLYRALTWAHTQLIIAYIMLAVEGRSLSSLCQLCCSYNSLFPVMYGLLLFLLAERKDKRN
How it was run: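 mGOAT and hGOAT were expressed in Sf9 insect-cell membrane fractions, which were thawed on ice and homogenised through an 18-gauge needle. About 100 μg membrane protein was preincubated 30 min at room temperature with 1 μM MAFP plus inhibitor or vehicle (DMSO or ethanol) in 50 mM HEPES pH 7.0.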

hGOAT [2] = target: T1, hGOAT; experiment: inhibitor reversibility; settings: pretreatment at 3 x IC50, 10-fold dilution
How it was run: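 Undiluted homogenised Sf9 membrane containing hGOAT (~7 μg/μL protein) was preincubated 30 min at RT with 10 μM MAFP and inhibitor or vehicle (DMSO or ethanol). It was then diluted 10-fold into 50 mM HEPES pH 7.0 with 500 μM octanoyl CoA, 1.5 μM GSSFLC-acrylodan, and either vehicle or inhibitor at the same final level as in preincubation. Reactions ran 3 h at RT in the dark, followed by RP-HPLC quantitation of octanoylated peptide.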

hGOAT [3] = target: T1, hGOAT; experiment: inhibitor time dependence with hGOAT; settings: preincubation 5-60 min, 10 min reaction, 30 μM CDDO-EA
How it was run: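 hGOAT Sf9 membranes (~100 μg protein) were first preincubated 30 min at RT with 1 μM MAFP in 50 mM HEPES pH 7.0. Inhibitor or vehicle was then added for 5, 10, 30 or 60 min before starting with 500 μM octanoyl CoA and 1.5 μM GSSFLC-acrylodan. The reaction ran only 10 min at RT in the dark, then was stopped and analysed by RP-HPLC. % activity versus vehicle and IC50 were derived per preincubation time; minimum of three measurements.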

Row | Compound | inhibition of hGOAT activity (hGOAT [1]) | reversibility of hGOAT inhibition (hGOAT [2]) | inhibition of hGOAT activity (hGOAT [1]; at concentrations up to 100 μM) | also measured
1 | COC(=O)[C@]12CCC(C)(C)C[C@H]1[C@H]1C(=O)C=C3[C@@]4(C)C=C(C#N)C(=O)C(C)(C)[C@@H]4CC[C@@]3(C)[C@]1(C)CC2 [Compound 2, methyl 2-cyano-3,12-dioxooleana-1,9(11)dien-28-oate] | exhibits inhibitory activity against hGOAT; also recorded: most potent inhibition of hGOAT | – | – | –
2 | C[C@H]1[C@H](C)CC[C@]2(C(=O)O)CC[C@]3(C)C(=CC[C@@H]4[C@@]5(C)CC[C@H](O)C(C)(C)[C@@H]5CC[C@]43C)[C@H]12 [Compound 6, ursolic acid] | – | – | negligible inhibition | –
3 | CC1(C)CC[C@]2(C(=O)O)CC[C@]3(C)C(=CC[C@@H]4[C@@]5(C)CC[C@H](O)C(C)(C)[C@@H]5CC[C@]43C)[C@@H]2C1 [Compound 7, oleanic acid] | – | – | negligible inhibition | –
4 | CC1(C)CC[C@]2(C)CC=C3[C@]4(C)CC[C@H]5C(C)(C)[C@@H](O)CC[C@]5(C)[C@H]4CC[C@@]3(C)[C@@H]2C1 [Compound 8, taraxerol] | – | – | fails to inhibit | –
5 | O=C1C=CCCC1 [Compound 18, cyclohexenone] | – | – | – | inhibition of hGOAT activity (hGOAT [1]; at concentrations up to 1 mM): does not inhibit hGOAT activity
6 | CCN1C(=O)C=CC1=O [NEM, N-ethylmaleimide] | efficiently inhibits hGOAT | irreversible hGOAT inhibition | – | –

Now from value to compound, other results behind:

Row | inhibition of hGOAT activity (hGOAT [1]) | reversibility of hGOAT inhibition (hGOAT [2]) | inhibition of hGOAT activity (hGOAT [1]; at concentrations up to 100 μM) | Compound | also measured
7 | most potent inhibition of hGOAT | reversible hGOAT inhibition | – | CCNC(=O)[C@]12CCC(C)(C)C[C@H]1[C@H]1C(=O)C=C3[C@@]4(C)C=C(C#N)C(=O)C(C)(C)[C@@H]4CC[C@@]3(C)[C@]1(C)CC2 [Compound 3] | IC50 against mGOAT relative to hGOAT (mGOAT): ~ 8 fold; time dependence of hGOAT inhibition (hGOAT [3]): time-dependent inhibition
8 | lack of inhibition | – | – | CC1(C)CC[C@]2(C(=O)O)CC[C@]3(C)[C@H](C(=O)C=C4[C@@]5(C)C=C(C#N)C(=O)C(C)(C)[C@@H]5CC[C@]43C)[C@@H]2C1 [Compound 5] | –
9 | lack of hGOAT inhibition | – | – | C[C@]12CC[C@@H]3c4ccc(O)cc4CC[C@H]3[C@@H]1CCC2=O [Compound 15, estrone] | –
10 | – | reversible inhibition | – | [Dap^3]octanoyl-ghrelin (1-5)-NH2 | –
